Data: ChEMBL document CHEMBL4808182, “Discovery of the Soluble Guanylate Cyclase Activator Runcaciguat (BAY 1101042)” (J Med Chem, 2021)

Tests used:
[1] = biological target: T1, Guanylate cyclase soluble subunit alpha-1 (Rattus norvegicus) (UniProt P19686); test: Activation of recombinant rat sGC alpha1 subunit expressed in CHO cells assessed as induction of [32P-cGMP] formation using alpha-[32P-GTP] as substrate measured after 6 mins by luminescence assay; format: cell-based; details: filed as activator
T1 sequence (whole entry): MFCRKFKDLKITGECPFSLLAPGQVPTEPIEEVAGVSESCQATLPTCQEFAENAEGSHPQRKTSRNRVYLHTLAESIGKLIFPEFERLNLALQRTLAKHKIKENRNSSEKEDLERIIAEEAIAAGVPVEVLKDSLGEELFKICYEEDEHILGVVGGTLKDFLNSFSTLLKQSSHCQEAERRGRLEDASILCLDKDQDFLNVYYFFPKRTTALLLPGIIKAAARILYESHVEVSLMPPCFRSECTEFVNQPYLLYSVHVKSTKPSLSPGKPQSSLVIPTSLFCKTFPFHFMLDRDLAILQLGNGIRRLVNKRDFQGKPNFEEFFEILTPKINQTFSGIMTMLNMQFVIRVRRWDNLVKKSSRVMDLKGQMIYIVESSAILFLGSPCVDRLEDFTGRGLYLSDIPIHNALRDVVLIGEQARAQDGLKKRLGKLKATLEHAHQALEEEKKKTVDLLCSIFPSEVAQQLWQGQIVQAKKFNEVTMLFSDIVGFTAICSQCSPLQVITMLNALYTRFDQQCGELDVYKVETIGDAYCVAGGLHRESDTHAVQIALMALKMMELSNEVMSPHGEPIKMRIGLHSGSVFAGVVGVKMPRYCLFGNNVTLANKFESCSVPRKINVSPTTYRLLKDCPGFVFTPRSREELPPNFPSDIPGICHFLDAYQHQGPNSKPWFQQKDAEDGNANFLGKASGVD

[2] = biological target: T2, Cytochrome P450 1A2 (Homo sapiens, UniProt P05177); test: Induction of CYP1A2 in human hepatocytes at > 10000 ng/ml using phenacetin as substrate incubated for 60 mins by LC-MS/MS analysis; format: ADME, cell-based, Hepatocyte; details: 1 h
T2 sequence (P05177 whole entry): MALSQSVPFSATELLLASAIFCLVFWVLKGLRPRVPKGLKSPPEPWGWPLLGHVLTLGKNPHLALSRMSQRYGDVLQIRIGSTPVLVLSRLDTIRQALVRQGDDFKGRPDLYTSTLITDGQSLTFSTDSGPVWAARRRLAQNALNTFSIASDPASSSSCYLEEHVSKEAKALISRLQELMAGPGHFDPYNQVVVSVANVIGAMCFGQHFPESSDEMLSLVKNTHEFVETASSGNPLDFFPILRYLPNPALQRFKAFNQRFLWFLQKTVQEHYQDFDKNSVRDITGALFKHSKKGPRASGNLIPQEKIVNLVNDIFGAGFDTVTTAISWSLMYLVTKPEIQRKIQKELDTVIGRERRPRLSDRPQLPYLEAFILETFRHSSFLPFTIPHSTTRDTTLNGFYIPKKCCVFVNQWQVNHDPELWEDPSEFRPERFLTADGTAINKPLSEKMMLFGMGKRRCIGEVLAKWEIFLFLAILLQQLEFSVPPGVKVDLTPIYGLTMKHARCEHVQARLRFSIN

[3] = biological target: Cytochrome P450 3A4 (Homo sapiens, UniProt P08684); test: Induction of CYP3A4 in human hepatocytes at > 10000 ng/ml using phenacetin as substrate incubated for 60 mins by LC-MS/MS analysis; format: ADME, cell-based, Hepatocyte; details: 1 h
Chain of Cytochrome P450 3A4 (P08684 whole entry): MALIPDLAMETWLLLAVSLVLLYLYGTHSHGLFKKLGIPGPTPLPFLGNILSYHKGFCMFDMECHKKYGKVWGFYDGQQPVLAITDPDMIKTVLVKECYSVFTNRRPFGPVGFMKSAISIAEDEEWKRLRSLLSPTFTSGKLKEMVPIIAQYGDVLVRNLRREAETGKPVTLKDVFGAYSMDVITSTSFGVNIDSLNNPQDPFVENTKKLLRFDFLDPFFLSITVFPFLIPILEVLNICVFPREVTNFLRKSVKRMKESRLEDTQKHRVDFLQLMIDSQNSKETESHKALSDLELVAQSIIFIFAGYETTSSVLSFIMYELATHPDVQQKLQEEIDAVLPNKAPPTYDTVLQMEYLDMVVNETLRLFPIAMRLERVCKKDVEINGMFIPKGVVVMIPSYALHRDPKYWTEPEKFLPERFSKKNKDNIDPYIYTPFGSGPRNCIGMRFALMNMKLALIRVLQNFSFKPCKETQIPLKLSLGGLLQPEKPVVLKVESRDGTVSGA

[4] = biological target: T1, Guanylate cyclase soluble subunit alpha-1 (Rattus norvegicus); test: Activation of recombinant rat sGC alpha1 subunit expressed in CHO cells assessed as induction of [32P-cGMP] formation by measuring efficacy using alpha-[32P-GTP] as substrate measured after 6 mins by luminescence assay relative to control; format: cell-based
[5] = Activation of recombinant rat sGC expressed in CHO cells by luminescence assay; format: cell-based
How it was run: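 Stable CHO reporter cell line overexpressing rat sGC; cGMP formation read as luminescence. EC50 from concentration–response. MEC taken as lowest concentration giving at least threefold increase in basal luminescence.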

[6] = Induction of CYP3A4 in human hepatocytes using phenacetin as substrate incubated for 60 mins by LC-MS/MS analysis; details: 1 h
[7] = Clearance in Wistar rat at 0.3 mg/kg, iv measured up to 24 hrs by LC-MS analysis; format: ADME, organism-based; details: in vivo
How it was run: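 Rats dosed iv at 0.3 mg/kg; blood clearance determined.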

[8] = Plasma clearance in iv dosed cynomolgus monkey measured up to 24 hrs by LC-MS analysis; format: ADME, organism-based, Macaca fascicularis
[9] = Plasma clearance in iv dosed Beagle dog measured up to 24 hrs by LC-MS analysis; format: ADME, organism-based, Canis lupus familiaris

| Compound | MEC [1] [nM] | further results |
| --- | --- | --- |
| Cc1c(CCC(=O)O)cccc1NC(=O)[C@H](c1ccc(CN2N=C(c3ccccc3)OCC2=O)cc1)C(C)C | 30 |  |
| Cc1c(CCC(=O)O)cccc1NC(=O)[C@H](c1ccc(Cn2nc(-c3ccccc3)ccc2=O)cc1)C1CCCC1 | 1 |  |
| CC[C@@H](C)[C@H](C(=O)Nc1cccc(CCC(=O)O)c1C)N1CCC(CN2N=C(c3ccccc3)OCC2=O)CC1 | 30 |  |
| Cc1c(CCC(=O)O)cccc1NC(=O)[C@H](c1ccc(CN2N=C(c3ccccc3)OCC2=O)cc1)C1CCCC1 | 3 | Activity [2]: Not Active; Activity [3]: Not Active; Efficacy ([4]; filed as activator): 110%; EC50 ([5]; CHO): 27 nM |
| Cc1c(CCC(=O)O)cccc1NC(=O)[C@H](c1ccc(CN2N=C(c3ccccc3)OCC2=O)cc1)[C@@H](C)C(F)(F)F | 3 |  |
| CC[C@@H](C)[C@H](C(=O)Nc1cccc(CCC(=O)O)c1C)c1ccc(CN2N=C(c3ccccc3)OCC2=O)cc1 | 1 |  |
| CN(C(=O)C(c1ccc(CN2N=C(c3ccccc3)OCC2=O)cc1)C1CCCC1)c1cccc(CCC(=O)O)c1 (stereo not given) | 10000 |  |
| O=C(N[C@@H](CO)c1ccccc1)C(c1ccc(Cn2nc(-c3ccccc3)c3ccccc3c2=O)cc1)C1CCCC1 (stereo not given in full) | 100 |  |
| O=C(O)CCc1cccc(NC(=O)[C@@H](c2ccc(CN3N=C(c4ccccc4)OCC3=O)cc2)C2CCCC2)c1 | 300 |  |
| CC(C)C(CC(=O)O)c1ccc(Cl)c(NC(=O)[C@H](c2ccc(Cl)cc2)[C@@H](C)C(F)(F)F)c1 (stereo in doubt; 44b) [listing 1 of 2 here] | 3 | Efficacy ([4]; filed as activator): 47% |
| Cc1c(C=C[C@H](c2ccc(CN3N=C(c4ccccc4)OCC3=O)cc2)C2CCCC2)cccc1CCC(=O)O (mixture of isomers) | 300 |  |
| C[C@H]([C@H](C(=O)Nc1ccc(Cl)c(CC2(C(=O)O)CC2)c1)c1ccc(Cl)cc1)C(F)(F)F | 300 | Efficacy [4]: 1.2% |
| CC(C)C(CC(=O)O)c1ccc(Cl)c(NC(=O)[C@H](c2ccc(Cl)cc2)[C@@H](C)C(F)(F)F)c1 (stereo in doubt; 44b) [listing 2 of 2 here] |  | EC50 ([5]; cho): 10 nM; Activity [6]: < 29 nM |
| C[C@H]([C@H](C(=O)Nc1cccc(CCC(=O)O)c1)c1ccc(CN2N=C(c3ccccc3)OCC2=O)cc1)C(F)(F)F | 3 | clearance [7]: 27 mL/min/kg; clearance [8]: 16.7 mL/min/kg; clearance [9]: 23.3 mL/min/kg |
| CC(C)C(CC(=O)O)c1ccc(Cl)c(NC(=O)[C@H](c2ccc(Cl)cc2)[C@@H](C)C(F)(F)F)c1 (stereo in doubt; 44a) | 6.5 | Efficacy ([4]; filed as activator): 58% |
| Cc1c(CCC(=O)O)cccc1C(=O)NC(c1ccc(CN2N=C(c3ccccc3)OCC2=O)cc1)C1CCCC1 (stereo not given) | 3000 |  |
| Cc1c(CCC(=O)O)cccc1NC(=O)C(c1ccc(CN2CCOC(c3ccccc3)=N2)cc1)C1CCCC1 (racemic) | 1000 |  |
| C[C@H]([C@H](C(=O)Nc1cc(C2(CC(=O)O)COC2)ccc1Cl)c1ccc(Cl)cc1)C(F)(F)F | 3 | Efficacy ([4]; filed as activator): 52%; EC50 ([5]; CHO): 70 nM; Activity [6]: 2245 nM |
| CC(C)(Cc1cccc(NC(=O)[C@H](c2ccc(CN3N=C(c4ccccc4)OCC3=O)cc2)C2CCCC2)c1)C(=O)O | 30 |  |
| Cc1c(CCC(=O)O)cccc1NC(=O)[C@H](c1ccc(Cn2nc(C(F)(F)F)ccc2=O)cc1)C1CCCC1 | 3 |  |
| Cc1ccc(=O)n(Cc2ccc(C(C(=O)Nc3cccc(CCC(=O)O)c3C)C3CCCC3)cc2)n1 (racemic) | 30 |  |
